# Assays:
# blood-brain barrier = assay: Contrast-enhanced MRI of BBB integrity; format: in vivo, mouse; details: wild-type mice, tail-vein injection, 7-T T1-weighted MRI over 20 min, n = 4
# How it was run: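 Mice received targeting or nontargeting siRNA (20 μg complexed with in vivo-jetPEI in 10% glucose, 15 min at room temperature). On a 7-T small-animal MRI, scans ran before and after tail-vein 100 μl of 1:3-diluted Gd-DTPA (0.5 M stock), monitored 20 min. Settings: TR/TE 500/2.7 ms, 30° flip angle, 8 repetitions. Hippocampal bolus-chase clearance was analysed blind to treatment.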
# claudin-5 and occludin = assay: Tight junction protein levels after Aβ treatment; format: cell-based, mouse; details: brain endothelial cells, increasing doses, 12 hours after treatment, Western blot
# How it was run: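 Bend.3 mouse brain endothelial cells were grown in DMEM with 20% FCS and 2 mM sodium pyruvate at 37°C, 5% CO2. They were exposed 12 h to increasing concentrations of Aβ(1–40) peptide forms, with unmodified monomer at 0.1 to 1 μM. Cells were lysed in tris/2% SDS/10 mM DTT buffer and spun 12,000 rpm for 20 min at 4°C. Tight junction proteins were measured by Western blot densitometry, n = 3 […] per concentration.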
# [1] = cited from earlier work
Compound,extravasation of MRI contrast agent after claudin-5 and occludin cosuppression (blood-brain barrier),levels of claudin-5 and occludin protein (claudin-5 and occludin),propensity for aggregation [1]
"O=C([O-])CN(CCN(CC(=O)[O-])CC(=O)O)CCN(CC(=O)[O-])CC(=O)O.[Gd+3] [Gd-DTPA, gadolinium–diethylenetriamine pentaacetic acid]",increased extravasation,,
Aβ(1–40): unmodified Aβ(1–40) monomer isolated by size exclusion chromatography,,dose-dependent decrease,
Aβ(1–40)DiY: dityrosine cross-linked dimer prepared by oxidative cross-linking of Aβ(1–40),,down-regulated,
Aβ(1–40)F19P,,down-regulated,little or no propensity for aggregation
